Data from ChEMBL document CHEMBL3272221, “Phosphorus-nitrogen compounds. 21. Murine oncolytic and antifertility effect of adamantylaziridine compounds” (J Med Chem, 1978).
Active and inactive are the calls of the source. No cut-off for these calls is given here.

Experiments:
Mus musculus [1] = assay: Antifertility activity in male Swiss albino mouse assessed as viable conceptus at 10 mg/kg, ip qd administered for 5 days followed by mating measured after 1 week; type: functional, organism-based; design: dose 10 mg/kg
In short: (§1)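 Male Swiss albino mice, 4–6 per group, dosed ip or orally by gavage for five consecutive days (10, 15, 22.5 or 33.8 mg/kg), then serially mated with females over successive mating periods against control groups. Read-outs were nonpregnant/total females and viable/total conceptus per period. Student's t test versus control (p < 0.05) was used only for groups with at least two pregnant females.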

Mus musculus [2] = assay: Antifertility activity in male Swiss albino mouse assessed as nonpregnant female mouse at 10 mg/kg, ip qd administered for 5 days followed by mating measured after 3 weeks; type: functional, organism-based; design: dose 10 mg/kg; in short: as §1
Mus musculus [3] = assay: Antifertility activity in male Swiss albino mouse assessed as viable conceptus at 10 mg/kg, po qd administered for 5 days followed by mating measured after 4 weeks; type: functional, organism-based; design: dose 10 mg/kg; in short: as §1
Mus musculus [4] = assay: Antifertility activity in male Swiss albino mouse assessed as reduction of litter size at 10 mg/kg, po administered for 5 days followed by mating measured for 2 weeks; type: functional, organism-based; design: dose 10 mg/kg; in short: as §1
[5] = Solubility of the compound in water; type: physicochemical; conditions: buffer
In short: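 Saturated aqueous solutions were shaken 23 h at 24 °C. The dissolved amount was determined gravimetrically after evaporation and drying at 70 °C.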

[6] = Octanol-water partition coefficient, log P of the compound; type: physicochemical
In short: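 Shake-flask partitioning: 0.5 g solute in 50.0 mL each of 1-octanol and water, shaken 18 h at 24 °C. Layers were separated, filtered and evaporated (octanol removed as its water azeotrope), dried at 70 °C and weighed. Concentrations were determined gravimetrically.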

L1210 [7] = assay: Antitumor activity against mouse L1210 cells allografted in mouse assessed as mean survival time at 10 mg/kg, ip after 9 days; type: functional; conditions: route intraperitoneal
In short: (§2)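 Mice bearing ip-implanted L1210 ascites cells dosed ip daily for 9 days, run by NCI contractors. Activity was expressed as % T/C, the mean survival time of treated over control animals as a percent, with >125% taken as active. Deaths at a given dose were recorded as toxicity.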

Mus musculus [8] = assay: Toxicity in mouse allografted with mouse L1210 cells assessed as death at 20 mg/kg, ip; type: organism-based; design: dose 20 mg/kg, route intraperitoneal; conditions: in vivo; in short: as §2
Mus musculus [9] = assay: Antifertility activity in male Swiss albino mouse assessed as nonpregnant female mouse at 33.8 mg/kg, po qd administered for 5 days followed by mating measured after 1 week; type: functional, organism-based; design: dose 33.8 mg/kg; in short: as §1
Mus musculus [10] = assay: Antifertility activity in male Swiss albino mouse assessed as nonpregnant female mouse at 33.8 mg/kg, ip qd administered for 5 days followed by mating measured after 2 weeks; type: functional, organism-based; design: dose 33.8 mg/kg; in short: as §1
Mus musculus [11] = assay: Antifertility activity in male Swiss albino mouse assessed as nonpregnant female mouse at 10 mg/kg, ip qd administered for 5 days followed by mating measured after 2 weeks; type: functional, organism-based; design: dose 10 mg/kg; in short: as §1
Mus musculus [12] = assay: Antifertility activity in male Swiss albino mouse assessed as viable conceptus at 22.5 mg/kg, ip qd administered for 5 days followed by mating measured after 2 weeks; type: functional, organism-based; design: dose 22.5 mg/kg; in short: as §1
Mus musculus [13] = assay: Antifertility activity in male Swiss albino mouse assessed as nonpregnant female mouse at 33.8 mg/kg, ip qd administered for 5 days followed by mating measured after 3 weeks; type: functional, organism-based; design: dose 33.8 mg/kg; in short: as §1
Mus musculus [14] = assay: Antifertility activity in male Swiss albino mouse assessed as nonpregnant female mouse at 22.5 mg/kg, po qd administered for 5 days followed by mating measured after 3 weeks; type: functional, organism-based; design: dose 22.5 mg/kg; in short: as §1
Mus musculus [15] = assay: Antifertility activity in male Swiss albino mouse assessed as viable conceptus at 22.5 mg/kg, ip qd administered for 5 days followed by mating measured after 3 weeks; type: functional, organism-based; design: dose 22.5 mg/kg; in short: as §1
Mus musculus [16] = assay: Antifertility activity in male Swiss albino mouse assessed as viable conceptus at 10 mg/kg, ip qd administered for 5 days followed by mating measured after 3 weeks; type: functional, organism-based; design: dose 10 mg/kg; in short: as §1
Mus musculus [17] = assay: Antifertility activity in male Swiss albino mouse assessed as viable conceptus at 33.8 mg/kg, po qd administered for 5 days followed by mating measured after 3 weeks; type: functional, organism-based; design: dose 33.8 mg/kg; in short: as §1
Mus musculus [18] = assay: Antifertility activity in male Swiss albino mouse assessed as nonpregnant female mouse at 33.8 mg/kg, ip qd administered for 5 days followed by mating measured after 4 weeks; type: functional, organism-based; design: dose 33.8 mg/kg; in short: as §1
Mus musculus [19] = assay: Antifertility activity in male Swiss albino mouse assessed as nonpregnant female mouse at 10 mg/kg, ip qd administered for 5 days followed by mating measured after 4 weeks; type: functional, organism-based; design: dose 10 mg/kg; in short: as §1
Mus musculus [20] = assay: Antifertility activity in male Swiss albino mouse assessed as viable conceptus at 10 mg/kg, ip qd administered for 5 days followed by mating measured after 4 weeks; type: functional, organism-based; design: dose 10 mg/kg; in short: as §1
Mus musculus [21] = assay: Antifertility activity in male Swiss albino mouse assessed as nonpregnant female mouse at 22.5 mg/kg, ip qd administered for 5 days followed by mating measured after 5 weeks; type: functional, organism-based; design: dose 22.5 mg/kg; in short: as §1
Mus musculus [22] = assay: Antifertility activity in male Swiss albino mouse assessed as nonpregnant female mouse at 33.8 mg/kg, ip qd administered for 5 days followed by mating measured after 5 weeks; type: functional, organism-based; design: dose 33.8 mg/kg; in short: as §1
Mus musculus [23] = assay: Antifertility activity in male Swiss albino mouse assessed as nonpregnant female mouse at 15 mg/kg, po qd administered for 5 days followed by mating measured after 5 weeks; type: functional, organism-based; design: dose 15 mg/kg; in short: as §1
Mus musculus [24] = assay: Antifertility activity in male Swiss albino mouse assessed as nonpregnant female mouse at 22.5 mg/kg, po qd administered for 5 days followed by mating measured after 5 weeks; type: functional, organism-based; design: dose 22.5 mg/kg; in short: as §1
Mus musculus [25] = assay: Antifertility activity in male Swiss albino mouse assessed as nonpregnant female mouse at 33.8 mg/kg, po qd administered for 5 days followed by mating measured after 5 weeks; type: functional, organism-based; design: dose 33.8 mg/kg; in short: as §1
Mus musculus [26] = assay: Antifertility activity in male Swiss albino mouse assessed as viable conceptus at 10 mg/kg, ip administered for 5 days followed by mating measured after 5 weeks; type: functional, organism-based; design: dose 10 mg/kg; in short: as §1
Mus musculus [27] = assay: Antifertility activity in male Swiss albino mouse assessed as viable conceptus at 15 mg/kg, ip administered for 5 days followed by mating measured after 5 weeks; type: functional, organism-based; design: dose 15 mg/kg; in short: as §1
L1210 [28] = assay: Antitumor activity against mouse L1210 cells allografted in mouse assessed as mean survival time at 50 mg/kg, ip after 9 days; type: functional; conditions: route intraperitoneal; in short: as §2
Mus musculus [29] = assay: Toxicity in mouse allografted with mouse L1210 cells assessed as death at 200 mg/kg, ip; type: organism-based; design: dose 200 mg/kg, route intraperitoneal; conditions: in vivo; in short: as §2
Mus musculus [30] = assay: Antifertility activity in male Swiss albino mouse assessed as nonpregnant female mouse at 15 mg/kg, ip qd administered for 5 days followed by mating measured after 1 week; type: functional, organism-based; design: dose 15 mg/kg; in short: as §1
Mus musculus [31] = assay: Antifertility activity in male Swiss albino mouse assessed as nonpregnant female mouse at 22.5 mg/kg, ip qd administered for 5 days followed by mating measured after 1 week; type: functional, organism-based; design: dose 22.5 mg/kg; in short: as §1
Mus musculus [32] = assay: Antifertility activity in male Swiss albino mouse assessed as nonpregnant female mouse at 33.8 mg/kg, ip qd administered for 5 days followed by mating measured after 1 week; type: functional, organism-based; design: dose 33.8 mg/kg; in short: as §1
Mus musculus [33] = assay: Antifertility activity in male Swiss albino mouse assessed as nonpregnant female mouse at 10 mg/kg, […] administered for 5 days followed by mating measured after 1 week; type: functional, organism-based; design: dose 10 mg/kg; in short: as §1
Mus musculus [34] = assay: Antifertility activity in male Swiss albino mouse assessed as nonpregnant female mouse at 15 mg/kg, po qd administered for 5 days followed by mating measured after 1 week; type: functional, organism-based; design: dose 15 mg/kg; in short: as §1

O=P(NC12CC3CC(CC(C3)C1)C2)(N1CC1)N1CC1
Activity (Mus musculus [1]): Active | Activity (Mus musculus [2]): Active | Activity (Mus musculus [3]): inactive | Activity (Mus musculus [4]): Active | solubility [5]: 0.13% | logP [6]: 1.45 | T/C (L1210 [7]): 244% | Activity (Mus musculus [8]): Toxic

O=P(N1CC1)(N1CC1)C12CC3CC(CC(C3)C1)C2
Activity (Mus musculus [9]): inactive | Activity (Mus musculus [1]): Active | Activity (Mus musculus [10]): Active | Activity (Mus musculus [11]): inactive | Activity (Mus musculus [12]): inactive | Activity (Mus musculus [13]): Active | Activity (Mus musculus [14]): inactive | Activity (Mus musculus [15]): Active | Activity (Mus musculus [16]): inactive | Activity (Mus musculus [17]): inactive | Activity (Mus musculus [18]): Active | Activity (Mus musculus [19]): inactive | Activity (Mus musculus [20]): inactive | Activity (Mus musculus [21]): inactive | Activity (Mus musculus [22]): Active | Activity (Mus musculus [23]): inactive | Activity (Mus musculus [24]): inactive | Activity (Mus musculus [25]): inactive | Activity (Mus musculus [26]): inactive | Activity (Mus musculus [27]): inactive | solubility [5]: 0.94% | logP [6]: 0.88 | T/C (L1210 [28]): 243% | Activity (Mus musculus [29]): Toxic | Activity (Mus musculus [30]): Active | Activity (Mus musculus [31]): Active | Activity (Mus musculus [32]): Active | Activity (Mus musculus [33]): inactive | Activity (Mus musculus [34]): inactive
